Results as given in ChEMBL document CHEMBL3286348, “Undecaprenyl diphosphate synthase inhibitors: antibacterial drug leads” (J Med Chem, 2014).
Values after ≈ are worked out from the molar mass of the structure shown.

Assays:
Escherichia coli [1] = assay: Antibacterial activity against Escherichia coli ATCC 29425 after 3 hrs by MTT assay; assay type: functional, organism-based; details: ATCC 29425, 3 h
How it was run: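 Overnight (16 h) culture diluted 50-fold into LB, grown to OD600 ∼0.4, then diluted 500-fold and plated. Compound 2-fold serial dilutions from 0.3 mM; 3 h at 37 °C to mid-exponential phase. Viability read by MTT (2–4 h, then detergent 2 h at 23 °C in dark), absorbance 570 nm. IC50 by nonlinear regression, mean of two independent experiments.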

[2] = Inhibition of Staphylococcus aureus UPPS-mediated condensation of FPP with IPP by spectrophotometric analysis
How it was run: (§1)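 Continuous spectrophotometric assay of FPP + IPP condensation by purified recombinant UPPS (EcUPPS or SaUPPS): 350 μM IPP, 35 μM FPP, 400 μM MESG to follow PPi release, 20 mM Tris·HCl pH 7.5, 0.01% v/v Triton X-100, 1 mM MgCl2.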

Bacillus subtilis [3] = assay: Antibacterial activity against Bacillus subtilis subsp. subtilis ATCC 6051 after 12 to 16 hrs by broth dilution method; assay type: functional, organism-based
How it was run: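 Microbroth dilution: 16 h LB culture diluted 50-fold, grown to OD600 ∼0.4, diluted 500-fold into LB and plated. Compound serially diluted from 0.5 mM; incubation 12–16 h at 37 °C; growth read as absorbance at 570 nm. IC50 by nonlinear regression, averaged over two independent experiments.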

[4] = Inhibition of Escherichia coli UPPS-mediated condensation of FPP with IPP by spectrophotometric analysis; how it was run: as §1
Saccharomyces cerevisiae = assay: Toxicity in Saccharomyces cerevisiae ATCC 208352 after 36 hrs by broth dilution method; assay type: organism-based; details: ATCC 208352, 36 h
How it was run: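 Yeast growth inhibition run in YPD medium: inoculum prepared by 50-fold dilution, growth to OD600 ∼0.4, then 500-fold dilution. Compound serially diluted from 0.5 mM; plates held 36 h at 37 °C; absorbance at 570 nm. IC50 by nonlinear regression, mean of two independent experiments.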

Enterococcus faecalis [5] = assay: Antibacterial activity against vancomycin-resistant Enterococcus faecalis U503 after 16 hrs by microbroth dilution method in presence of vancomycin; assay type: functional; details: U503, 16 h
Bacillus anthracis [6] = assay: Antibacterial activity against Bacillus anthracis Sterne after 16 hrs by microbroth dilution method; assay type: functional
Enterococcus faecalis [7] = assay: Antibacterial activity against vancomycin-resistant Enterococcus faecalis U503 after 16 hrs by microbroth dilution method; assay type: functional; details: U503, 16 h
How it was run: (§2)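 Stationary-phase cultures grown in brain–heart infusion medium at 37 °C, adjusted to OD600 0.016 in BHI, then plated. 2-fold dilutions from 0.25 to 64 μg mL–1 with DMSO as vehicle control. Kanamycin (1–32 μg mL–1) was the control for L. monocytogenes and gentamycin (1–64 μg mL–1) for S. aureus and E. faecalis. Incubated covered at 37 °C for 16 h with shaking. MIC was the concentration giving at least 99% growth suppression by turbidity.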

Staphylococcus aureus = assay: Antibacterial activity against methicillin-resistant Staphylococcus aureus USA300 after 16 hrs by microbroth dilution method; assay type: functional; details: USA300, 16 h; how it was run: as §2
Bacillus anthracis [8] = assay: Antibacterial activity against Bacillus anthracis Sterne after 16 hrs by microbroth dilution method in presence of ampicillin; assay type: functional
Listeria monocytogenes = assay: Antibacterial activity against Listeria monocytogenes 4b F2365 after 16 hrs by microbroth dilution method; assay type: functional; details: 4b F2365, 16 h; how it was run: as §2
Escherichia coli [9] = assay: Antibacterial activity against Escherichia coli MC4100 after 16 hrs by microbroth dilution method; assay type: functional; details: MC4100, 16 h
How it was run: (§3)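 Stationary-phase cultures grown in LB broth at 37 °C, adjusted to OD600 0.016 in LB, then added to 96-well plates. 2-fold dilutions from 0.25 to 64 μg mL–1, with kanamycin (1–32 μg mL–1) and DMSO as controls. Incubated covered at 37 °C for 16 h with shaking. MIC taken as the lowest concentration suppressing at least 99% of growth, judged by turbidity.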

Pseudomonas putida = assay: Antibacterial activity against Pseudomonas putida after 16 hrs by microbroth dilution method; assay type: functional; how it was run: as §3
Bacillus subtilis [10] = assay: Antibacterial activity against Bacillus subtilis 168 after 16 hrs by microbroth dilution method; assay type: functional; details: subsp. subtilis str. 168, 16 h; how it was run: as §3

Structure (SMILES): CCOc1cc(/C=C2\SC(=S)N(c3ccc(F)cc3)C2=O)ccc1O
- IC50 (Escherichia coli [1]): > 200 µM
- IC50 [2]: 150 µM
- IC50 (Bacillus subtilis [3]): > 200 µM
- IC50 [4]: 41 µM
- IC50 (Saccharomyces cerevisiae): > 200 µM

Structure (SMILES): O=C1/C(=C\c2cccc(O)c2O)SC(=S)N1Cc1ccco1
- IC50 (Escherichia coli [1]): > 200 µM
- IC50 [2]: 5.3 µM
- IC50 (Bacillus subtilis [3]): > 200 µM
- IC50 [4]: > 100 µM
- IC50 (Saccharomyces cerevisiae): > 200 µM

Structure (SMILES): Cc1cc(Cl)ccc1-c1ccc(/C=C2\SC(=S)N(CC(=O)O)C2=O)o1
- IC50 (Escherichia coli [1]): > 200 µM
- MIC (Enterococcus faecalis [5]): 1.78 µg/mL
- MIC (Bacillus anthracis [6]): 1 µg/mL (≈ 2.54 µM)
- MIC (Enterococcus faecalis [7]): 1 µg/mL (≈ 2.54 µM)
- IC50 (Bacillus subtilis [3]): 2.9 µM
- MIC (Staphylococcus aureus): 8 µg/mL (≈ 20.3 µM)
- IC50 [4]: 260 µM
- MIC (Bacillus anthracis [8]): 1.24 µg/mL
- IC50 (Saccharomyces cerevisiae): > 200 µM
- MIC (Listeria monocytogenes): 4 µg/mL (≈ 10.2 µM)
- MIC (Escherichia coli [9]): > 64 µg/mL
- MIC (Pseudomonas putida): > 64 µg/mL

Structure (SMILES): O=C(O)CCN1C(=O)/C(=C/c2ccc(-c3ccc(Cl)cc3Cl)o2)SC1=S
- IC50 (Escherichia coli [1]): > 200 µM
- MIC (Bacillus anthracis [6]): 0.25 µg/mL (≈ 0.584 µM)
- MIC (Bacillus subtilis [10]): 0.125 µg/mL (≈ 0.292 µM)
- MIC (Enterococcus faecalis [7]): 4 µg/mL (≈ 9.34 µM)
- IC50 [2]: 2.4 µM
- IC50 (Bacillus subtilis [3]): 0.43 µM
- MIC (Staphylococcus aureus): 4 µg/mL (≈ 9.34 µM)
- IC50 [4]: 2.1 µM
- IC50 (Saccharomyces cerevisiae): 180 µM
- MIC (Listeria monocytogenes): 0.125 µg/mL (≈ 0.292 µM)
- MIC (Escherichia coli [9]): > 64 µg/mL
- MIC (Pseudomonas putida): > 64 µg/mL

Structure (SMILES): Cc1ccc(-c2ccc(/C=C3\SC(=S)N(CCCC(=O)O)C3=O)o2)c([N+](=O)[O-])c1
- IC50 (Escherichia coli [1]): > 200 µM
- IC50 [2]: 5.7 µM
- IC50 (Bacillus subtilis [3]): 3.2 µM
- IC50 [4]: > 100 µM
- IC50 (Saccharomyces cerevisiae): > 200 µM

Structure (SMILES): O=C(O)CCCCCN1C(=O)/C(=C/c2ccc(-c3cc(Cl)ccc3Cl)o2)SC1=S
- IC50 (Escherichia coli [1]): > 200 µM
- IC50 [2]: 3.8 µM
- IC50 (Bacillus subtilis [3]): 5.6 µM
- IC50 [4]: > 100 µM
- IC50 (Saccharomyces cerevisiae): > 200 µM

Structure (SMILES): CN1C(=O)/C(=C/c2ccc(-c3cc(Cl)ccc3Cl)o2)SC1=S
- IC50 (Escherichia coli [1]): > 200 µM
- IC50 [2]: > 200 µM
- IC50 (Bacillus subtilis [3]): > 200 µM
- IC50 [4]: > 200 µM
- IC50 (Saccharomyces cerevisiae): > 200 µM

Structure (SMILES): O=C(O)c1ccc(N2C(=O)/C(=C/c3ccc(Br)cc3)SC2=S)cc1
- IC50 (Escherichia coli [1]): > 200 µM
- IC50 [2]: 170 µM
- IC50 (Bacillus subtilis [3]): > 200 µM
- IC50 [4]: > 200 µM
- IC50 (Saccharomyces cerevisiae): > 200 µM

Structure (SMILES): CC(=O)c1ccc(-c2ccc(/C=C3\SC(=S)N(c4ccccc4)C3=O)o2)cc1
- IC50 (Escherichia coli [1]): > 200 µM
- IC50 [2]: 32 µM
- IC50 (Bacillus subtilis [3]): > 200 µM
- IC50 [4]: 85 µM
- IC50 (Saccharomyces cerevisiae): > 200 µM

Structure (SMILES): CCOc1cc(/C=C2\SC(=S)N(c3cccc(F)c3)C2=O)ccc1OC(=O)c1cccs1
- IC50 (Escherichia coli [1]): > 200 µM
- IC50 [2]: > 200 µM
- IC50 (Bacillus subtilis [3]): > 200 µM
- IC50 [4]: > 200 µM
- IC50 (Saccharomyces cerevisiae): > 200 µM

Structure (SMILES): CC1=CC(=O)/C(=C\N2C(=O)/C(=C/c3cccc(O)c3)SC2=S)C(=O)O1
- IC50 (Escherichia coli [1]): > 200 µM
- IC50 [2]: > 100 µM
- IC50 (Bacillus subtilis [3]): > 200 µM
- IC50 [4]: > 100 µM
- IC50 (Saccharomyces cerevisiae): > 200 µM

Structure (SMILES): COc1cccc(/C=C2\SC(=S)N(Cc3ccco3)C2=O)c1OC
- IC50 (Escherichia coli [1]): > 200 µM
- IC50 [2]: > 100 µM
- IC50 (Bacillus subtilis [3]): > 200 µM
- IC50 [4]: > 100 µM
- IC50 (Saccharomyces cerevisiae): > 200 µM

Structure (SMILES): O=C1/C(=C/c2ccc(Cl)cc2Cl)SC(=S)N1Cc1ccco1
- IC50 (Escherichia coli [1]): > 200 µM
- IC50 [2]: > 100 µM
- IC50 (Bacillus subtilis [3]): > 200 µM
- IC50 [4]: > 100 µM
- IC50 (Saccharomyces cerevisiae): > 200 µM

Structure (SMILES): CCN1C(=O)/C(=C/c2ccc(OCC(=O)O)cc2)SC1=S
- IC50 (Escherichia coli [1]): > 200 µM
- IC50 [2]: > 100 µM
- IC50 (Bacillus subtilis [3]): > 200 µM
- IC50 [4]: > 100 µM
- IC50 (Saccharomyces cerevisiae): > 200 µM

Structure (SMILES): CN(C)c1ccc(/C=C2\SC(=S)N(Cc3ccco3)C2=O)cc1
- IC50 (Escherichia coli [1]): > 200 µM
- IC50 [2]: > 100 µM
- IC50 (Bacillus subtilis [3]): > 200 µM
- IC50 [4]: > 100 µM
- IC50 (Saccharomyces cerevisiae): > 200 µM

Structure (SMILES): CCOc1cccc(/C=C2\SC(=S)N(Cc3ccco3)C2=O)c1O
- IC50 (Escherichia coli [1]): > 200 µM
- IC50 [2]: > 100 µM
- IC50 (Bacillus subtilis [3]): > 200 µM
- IC50 [4]: > 100 µM
- IC50 (Saccharomyces cerevisiae): > 200 µM

Structure (SMILES): CCN1C(=O)/C(=C/c2ccc(OC)cc2)SC1=S
- IC50 (Escherichia coli [1]): > 200 µM
- IC50 [2]: > 100 µM
- IC50 (Bacillus subtilis [3]): > 200 µM
- IC50 [4]: > 100 µM
- IC50 (Saccharomyces cerevisiae): > 200 µM
